Measurements as given in ChEMBL document CHEMBL1136298, “Synthesis of novel C2 and C2-C8 linked pyrrolo[2,1-c][1,4]benzodiazepine-naphthalimide hybrids as DNA-binding agents” (2003).

Experiments:
SNB-19 = experiment: In vitro cytotoxic activity against central nervous system (CNS) SNB-19 cell line; type: functional; conditions: Homo sapiens
MOLT-4 = experiment: In vitro cytotoxic activity against MOLT-4 cell line; conditions: Homo sapiens
SR = experiment: In vitro cytotoxic activity against SR cell line; type: functional; conditions: Homo sapiens
SF-268 = experiment: In vitro anticancer activity against SF-268 (CNS) cell line; type: functional, Homo sapiens
Outline: (§1)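 Primary screen in a three-cell-line panel of MCF7 (breast), NCI-H460 (lung) and SF-268 (CNS), with each compound tested as one dose at 10⁻⁴ molar.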

T47D = experiment: In vitro cytotoxic activity against breast T-47D cell line; type: functional; conditions: Homo sapiens
NCI-H460 = experiment: In vitro anticancer activity against lung NCI-H460 cell line; type: functional, Homo sapiens; outline: as §1
HL-60 = experiment: In vitro cytotoxic activity against HL60 (TB) cell line; type: functional; conditions: Homo sapiens
MCF7 = experiment: In vitro anticancer activity against breast MCF-7 cell line; type: functional, Homo sapiens; outline: as §1
CCRF-CEM = experiment: In vitro cytotoxic activity against leukemia CCRF-CEM cell line; type: functional; conditions: Homo sapiens

Compound	GI50 (SNB-19)	GI50 (MOLT-4)	GI50 (SR)	Activity (SF-268)	GI50 (T47D)	Activity (NCI-H460)	GI50 (HL-60)	Activity (MCF7)	GI50 (CCRF-CEM)
COc1cc2c(cc1OCc1ccccc1)N=C[C@@H]1C/C(=C\C(=O)NCCCN3C(=O)c4cccc5cccc(c45)C3=O)CN1C2=O	80 nM	55 nM	< 10 nM	1%	34 nM	0%	91 nM	0%	62 nM
COc1cc2c(cc1OCc1ccccc1)N=C[C@@H]1C/C(=C\C(=O)NCCN3C(=O)c4cccc5cccc(c45)C3=O)CN1C2=O				95%		101%		89%	
COc1cc2c(cc1OCCCN1C(=O)c3cccc4cccc(c34)C1=O)N=C[C@@H]1C/C(=C\C(=O)NCCCN3C(=O)c4cccc5cccc(c45)C3=O)CN1C2=O				97%		102%		86%	
